In ChEMBL document CHEMBL1154402, “Antiviral effect of orally administered (-)-beta-D-2-aminopurine dioxolane in woodchucks with chronic woodchuck hepatitis virus infection” (Antimicrob Agents Chemother, 2007):
One block for each compound: values may come before it.

Legend:
[1] = system: Woodchuck hepatitis virus; assay: Antiviral activity against woodchuck hepatitis virus infected woodchucks assessed as log reduction of serum viral DNA per ml of serum after 4 weeks; format: functional
[2] = system: Marmota monax; assay: AUC (0 to infinity) in woodchuck hepatitis virus-negative woodchucks assessed as 9-(beta-D-1,3-dioxolan-4-yl)guanine at 33.3 mg/kg, iv administered as single dose; format: ADME, organism-based, Plasma; set-up: time infinity, dose 33.3 mg/kg, route intravenous; settings: in vivo
Procedure, shortened: (§1)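 Three WHV-negative adult woodchucks got a 33.3 mg/kg iv bolus, with one saline control. After a 4-week washout the same three got 33.3 mg/kg orally. Blood was drawn predose and at 0.25–24 h. Serum APD and DXG were measured by HPLC-UV (LOQ 0.2 µM) and analysed noncompartmentally. AUC0-∞ used the trapezoidal rule, extrapolated by Clast/λz.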

[3] = system: Mus musculus; assay: Terminal elimination half life in orally dosed mouse assessed as 9-(beta-D-1,3-dioxolan-4-yl)guanine; format: ADME, organism-based; settings: in vivo, po
[4] = system: Marmota monax; assay: Cmax in woodchuck hepatitis virus-negative woodchucks assessed as 9-(beta-D-1,3-dioxolan-4-yl)guanine at 33.3 mg/kg, iv administered as single dose; format: ADME, organism-based; set-up: dose 33.3 mg/kg, route intravenous; settings: in vivo; procedure, shortened: as §1
[5] = system: Marmota monax; assay: Cmax in woodchuck hepatitis virus-negative woodchucks assessed as 9-(beta-D-1,3-dioxolan-4-yl)guanine at 33.3 mg/kg iv followed by after 4 weeks washout period administered 33.3 mg/kg, po; format: ADME, organism-based; settings: in vivo, 672 h; procedure, shortened: as §1
[6] = system: Rhesus monkey; assay: Terminal elimination half life in orally dosed monkey assessed as 9-(beta-D-1,3-dioxolan-4-yl)guanine; format: ADME, organism-based, Macaca mulatta; settings: in vivo, po
[7] = AUC (0 to infinity) in iv dosed mouse; format: ADME, organism-based; set-up: route intravenous, time infinity; settings: plasma
[8] = AUC (0 to infinity) in orally dosed mouse; format: ADME, organism-based; set-up: route oral, time infinity; settings: plasma, po
[9] = system: Marmota monax; assay: AUC (0 to infinity) in woodchuck hepatitis virus -negative woodchucks assessed as 9-(beta-D-1,3-dioxolan-4-yl)guanine at 33.3 mg/kg, iv administered as single dose followed by dose of 33.3 mg/kg, po after 4 weeks washout period; format: ADME, organism-based, Plasma; settings: in vivo, 672 h; procedure, shortened: as §1
[10] = system: Marmota monax; assay: Terminal elimination half life in woodchuck hepatitis virus -negative woodchucks assessed as 9-(beta-D-1,3-dioxolan-4-yl)guanine at 33.3 mg/kg, iv administered as single dose followed by dose of 33.3 mg/kg, po after 4 weeks washout period; format: ADME, organism-based; settings: in vivo, 672 h; procedure, shortened: as §1
[11] = system: Marmota monax; assay: Terminal elimination half life in woodchuck hepatitis virus-negative woodchucks assessed as 9-(beta-D-1,3-dioxolan-4-yl)guanine at 33.3 mg/kg, iv administered as single dose; format: ADME, organism-based; set-up: dose 33.3 mg/kg, route intravenous; settings: in vivo; procedure, shortened: as §1
[12] = Oral bioavailability in mouse; format: ADME, organism-based; settings: in vivo
[13] = system: Woodchuck hepatitis virus; assay: Antiviral activity against woodchuck hepatitis virus infected woodchucks assessed as log reduction of serum viral DNA per ml of serum after 12 weeks; format: functional

Structure (SMILES): Nc1nc(=O)n([C@@H]2CS[C@H](CO)O2)cc1F [EMTRICITABINE]
- Activity [1]: 4.9

- AUC [2]: 146.2 µM·h
- beta t1/2 [3]: 1 h
- Cmax [4]: 24.6 µM
- Cmax [5]: 20.3 µM
- beta t1/2 [6]: 1.5 h
- AUC(0-inf) [7]: 818 µM·h
- AUC(0-inf) [8]: 930 µM·h
- AUC [9]: 309.7 µM·h
- beta t1/2 [10]: 12.1 h
- beta t1/2 [11]: 3.7 h
- bioavailability [12]: 114%
Structure (SMILES): Nc1nc2c(ncn2[C@H]2CO[C@@H](CO)O2)c(=O)[nH]1

Structure (SMILES): Nc1ccn([C@@H]2CS[C@H](CO)O2)c(=O)n1 [LAMIVUDINE]
- Activity [1]: 2.5

Structure (SMILES): CC(C)(C)C(=O)OCOP(=O)(COCCn1cnc2c(N)ncnc21)OCOC(=O)C(C)(C)C [ADEFOVIR DIPIVOXIL]
- Activity [13]: >2.5
- Activity [1]: 1.8

Structure (SMILES): Cc1cn([C@@H]2C[C@@H](O)[C@H](CO)O2)c(=O)[nH]c1=O [TELBIVUDINE]
- Activity [1]: 7

Structure (SMILES): C=C1[C@H](CO)[C@@H](O)C[C@@H]1n1cnc2c(=O)[nH]c(N)nc21.O [ENTECAVIR]
- Activity [1]: 7

Structure (SMILES): CC(C)OC(=O)OCOP(=O)(CO[C@H](C)Cn1cnc2c(N)ncnc21)OCOC(=O)OC(C)C.O=C(O)/C=C/C(=O)O [TENOFOVIR DISOPROXIL FUMARATE]
- Activity [1]: 1.5
